Laboratory results as given in ChEMBL document CHEMBL1122125, “Synthesis and in vivo antitumor activity of potential 5-fluorouracil prodrugs” (1982).

Legend:
Format in all cases: functional
[1] = tested on: Mus musculus; experiment: Antitumor activity was determined for median survival of mice against P-388 leukemia in mice at a dose of 300 mg/kg
How it was run: (§1)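 Male B6D2F1J mice implanted ip with 10⁶ P-388 cells on day 0; test agents given ip on days 1–4 (qd × 4) in sterile saline, or in 10% Tween 80 for the lipophilic thioether. Groups of 5 treated mice, with 10–17 untreated controls per experiment. Mice weighed on days 1 and 7 to give the 7-day weight change in g and %. Survival recorded in days as median and range.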

[2] = tested on: Mus musculus; experiment: Antitumor activity was determined for average weight on day 1 against P-388 leukemia in mice at a dose of 300 mg/kg
How it was run: (§2)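 Male B6D2F1J mice, groups of 5, inoculated ip with 10⁶ P-388 cells on day 0. Drug given ip on days 1-4 (qd × 4) in sterile saline, or in 10% Tween 80 for the poorly water-soluble thioether. Average weight per mouse recorded on day 1, with reweighing on day 7 for percent weight change. Untreated control groups had 10-17 animals per experiment.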

[3] = tested on: Mus musculus; experiment: Antitumor activity was determined for median survival of mice against P-388 leukemia in mice at a dose of 600 mg/kg; how it was run: as §1
[4] = tested on: Mus musculus; experiment: Percent increase in life span against P-388 leukemia in mice was determined at a dose of 300 mg/kg; settings: P388
How it was run: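 Male B6D2F1J mice, 5 per dose group, received 10⁶ P-388 cells ip on day 0. Dosing was ip qd × 4 on days 1-4 in sterile saline, or 10% Tween 80 for the butyl thioether. Median survival times of treated (T) and untreated control (C, 10-17 mice) groups were compared: %ILS = [(T/C) − 1]100. Weights taken on days 1 and 7.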

[5] = tested on: Mus musculus; experiment: Antitumor activity was determined for average weight on day 1 against P-388 leukemia in mice at a dose of 680 mg/kg; how it was run: as §2
[6] = tested on: Mus musculus; experiment: Antitumor activity was determined for average weight on day 1 against P-388 leukemia in mice at a dose 75 of mg/kg
How it was run: (§3)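 Male B6D2F1J mice given 10⁶ P-388 cells ip on day 0, then treated ip once daily on days 1-4 (qd × 4), 5 mice per dose group. Compounds dosed in sterile saline, except one lipophilic thioether given in 10% Tween 80. Mice weighed on days 1 and 7; mean weight per mouse on day 1 and 7-day weight change reported in g and as percent.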

[7] = tested on: Mus musculus; experiment: Antitumor activity was determined for survival range of mice against P-388 leukemia in mice at a dose of 340 mg/kg; how it was run: as §1
[8] = tested on: Mus musculus; experiment: Antitumor activity was determined for median survival of mice against P-388 leukemia in mice at a dose of 680 mg/kg; how it was run: as §1
[9] = tested on: Mus musculus; experiment: Antitumor activity was determined for average 7-day weight change against P-388 leukemia in mice at a dose of 300 mg/kg; how it was run: as §3
[10] = tested on: Mus musculus; experiment: Antitumor activity was determined for average 7-day weight change against P-388 leukemia in mice at a dose of 85 mg/kg; how it was run: as §3
[11] = tested on: Mus musculus; experiment: Antitumor activity was determined for median survival of mice against P-388 leukemia in mice at a dose of 150 mg/kg; how it was run: as §1
[12] = tested on: Mus musculus; experiment: Antitumor activity was determined for 7-day average percent weight change against P-388 leukemia in mice at a dose of 680 mg/kg; how it was run: as §3
[13] = tested on: Mus musculus; experiment: Antitumor activity was determined for average 7-day weight change against P-388 leukemia in mice at a dose of 680 mg/kg; how it was run: as §3

CC[C@H]1OC(n2cc(F)c(=O)[nH]c2=O)[C@H](O)[C@@H]1O (stereo partly drawn)
Survival median [1]: 17
Average weight [2]: 23.2 g mouse-1
Survival median [3]: 18
ILS at 300 mg/kg [4]: 54%
Average weight [5]: 25.8 g mouse-1
Average weight [6]: 21.8 g mouse-1
Survival range [7]: 15
Survival median [8]: 17
Average weight [9]: 0.6 g mouse-1
Average weight [10]: 1.2 g mouse-1
Survival median [11]: 17
Weight change [12]: -5%
Average weight [13]: -1.4 g mouse-1
